Measurements collected from several papers.
Target: Bone morphogenetic protein receptor type-1A (BMPR1A, Homo sapiens, UniProt P36894)

| SMILES | test | conditions | remaining binding |
| --- | --- | --- | --- |
| N[C@H]1CCN(c2nccc(-c3cnn4ncccc34)n2)C1 | binding | 1 µM | 75% |
| Cc1nccc(COC(=O)N2C[C@@H]3[C@@H](CNC(=O)c4ccc5[nH]nnc5c4)[C@@H]3C2)n1 | binding, competition with immobilised ligand | 1 µM | 85% |
| O=C(c1ccc(Nc2ncc(Cl)c(-c3cc4ccccc4s3)n2)cc1)N1CCC(N2CCCC2)CC1 | binding, competition with immobilised ligand | 1 µM | 60% |
| CN(CCCC(F)(F)F)c1nccc(-c2cnn3ncccc23)n1 | binding | 1 µM | 83% |
| O=C(NCCCN1CCOCC1)c1ccc(Nc2nccc(-c3cc4ccccc4s3)n2)cc1 | binding, competition with immobilised ligand | 1 µM | 78% |
| CC1=C(C#N)[C@@H](c2ccc3[nH]nc(C)c3c2)C(C#N)=C(c2ccc(Cl)cc2)N1 | binding, competition with immobilised ligand | 1 µM | 98.6% |
| C=CC(=O)N1CCC(C(=O)NCC(=O)N2CCN(c3nc(-c4cnc(N)nc4C(F)F)nc(N4CCOCC4)n3)CC2)CC1 | binding, competition with immobilised ligand | 1 µM | 80% |
| O=C(c1ccc(Nc2ncc(Cl)c(-c3ccc(Cl)s3)n2)cc1)N1CCC(N2CCCC2)CC1 | binding, competition with immobilised ligand | 1 µM | 59% |
| C[C@@]1(Cc2ccc(C#N)cc2)C(=O)N(c2cc(Cl)cc(Cl)c2)c2ncc(C(=O)NC3(c4nc(C5CCC5)no4)CC3)n21 | binding, competition with immobilised ligand | 1 µM | 100% |
| O=C(Nc1c[nH]nc1C(=O)NC1CCNCC1)c1cc(F)cc(F)c1 | binding, competition with immobilised ligand | 1 µM | 89% |
| CS(=O)(=O)NCC[C@H](NC(=O)c1cncc2c1cnn2-c1ccc(F)cc1)c1ccnc(S(C)(=O)=O)c1 | binding, competition with immobilised ligand | 1 µM | 92% |
| CNC(=O)[C@@H]1CC[C@@H](n2c(-c3ccc4cnccc4c3)nc3ccc(C(=O)NCc4cccc(C(N)=O)c4)cc32)C1 | binding, competition with immobilised ligand | 1 µM | 92% |
| COc1ncc2cc3ccccc3nc2c1C#N | binding, competition with immobilised ligand | 5 µM | 94% |
| CN(C)c1ncnc(-c2ccc3nc(Nc4cc(CN5CCN(C(=O)CC(F)(F)F)CC5)ccn4)[nH]c3c2)c1Cl | cell-free assay, competition with immobilised ligand | 1 µM | 95% |
| CN(c1nccc(-c2cnn3ncccc23)n1)C1CC1 | binding | 1 µM | 78% |
| COc1cnc(Nc2cccc(S(N)(=O)=O)c2)nc1N1CCN(c2ccccc2)C(=O)C1 | binding, competition with immobilised ligand | 1 µM | 67% |
| CN(C)c1nccc(-c2cnc3ncccn23)n1 | binding | 1 µM | 100% |
| FC(F)(F)c1ccc2c(c1)nc(-c1cccnc1)n2C1CC1 | cell-free assay, competition with immobilised ligand | 1 µM | 93% |
| CN(C)c1ncc(F)c(-c2cnn3ncccc23)n1 | binding | 1 µM | 100% |
| Nc1ncc2c(n1)-c1c([nH]c3ccc(C#CC4CC4)cc13)CCCC2 | binding, competition with immobilised ligand | 1 µM | 95% |
